Laboratory results published in ChEMBL document CHEMBL1641561, “Evaluation of hadacidin analogues” (Bioorg Med Chem Lett, 2011).
The source made the active and inactive calls. No cut-off for these calls is given here.

Columns and labels:
[1] = Inhibition of adenylosuccinate synthase at 1:1 aspartate to compound ratio
[2] = Inhibition of adenylosuccinate synthase at 5:1 aspartate to compound ratio
[3] = Inhibition of adenylosuccinate synthase at 10 mM
In short: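 Recombinant His-tagged AdSS (pMOB45 in E. coli BL21(DE3), IPTG-induced at 18 °C, IMAC-purified); 2.0 µg per 100 µl reaction in 20 mM Hepes pH 7.5, 50 µM IMP, 25 µM GTP, 500 µM MgCl2, 10 mM test compound. Started at room temperature with 100 or 500 µM aspartate, frozen after 5 min. Adenylosuccinate quantified by HPLC (266 nm, pH 4.4 phosphate/PIC A/methanol), peak areas over three runs.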

SMILES | inhibition [1] | inhibition [2] | inhibition ([1]; concentration not given here) [%] | inhibition ([2]; concentration not given here) [%] | inhibition [3]
CC(CCC(=O)O)N(O)C=O (centres undefined) | inactive | inactive |  |  | 
O=CN(O)CCCCC(=O)O | inactive | inactive |  |  | 
CC(C(=O)O)N(O)C=O (centres undefined) |  |  | 90 | 50 | 
O=CN(O)CCC(=O)O | inactive | inactive |  |  | 
CCCC(C(=O)O)N(O)C=O (centres undefined) | Active | inactive |  |  | 
O=CN(O)C(CCC(=O)O)C(=O)O (centres undefined) |  |  | 60 |  | 
CCC(C(=O)O)N(O)C=O (centres undefined) | Active | inactive |  |  | 
CCC(C)C(C(=O)O)N(O)C=O (centres undefined) | Active | inactive |  |  | 
O=C(O)CNO | inactive | inactive |  |  | 
CC(CCC(=O)O)NO (centres undefined) | inactive | inactive |  |  | 
O=CN(O)CC(=O)O | inactive |  |  | 80 | Active
O=C(O)CCNO | inactive | inactive |  |  | 
O=CN(O)CCCC(=O)O | inactive | inactive |  |  | 
O=C(O)CCCNO | inactive | inactive |  |  | 
O=CN(O)C(CC(=O)O)C(=O)O (centres undefined) |  |  | 30 |  | 
